In ChEMBL document CHEMBL1142933, “Rational design of novel, potent small molecule pan-selectin antagonists” (J Med Chem, 2007):
Each block holds one compound with its values, some of them ahead of it.

What was measured:
[1] = biological target: T1, L-selectin (Homo sapiens, UniProt P14151); test: Inhibition of human L-selectin after 2 hrs
T1 sequence (P14151 whole entry): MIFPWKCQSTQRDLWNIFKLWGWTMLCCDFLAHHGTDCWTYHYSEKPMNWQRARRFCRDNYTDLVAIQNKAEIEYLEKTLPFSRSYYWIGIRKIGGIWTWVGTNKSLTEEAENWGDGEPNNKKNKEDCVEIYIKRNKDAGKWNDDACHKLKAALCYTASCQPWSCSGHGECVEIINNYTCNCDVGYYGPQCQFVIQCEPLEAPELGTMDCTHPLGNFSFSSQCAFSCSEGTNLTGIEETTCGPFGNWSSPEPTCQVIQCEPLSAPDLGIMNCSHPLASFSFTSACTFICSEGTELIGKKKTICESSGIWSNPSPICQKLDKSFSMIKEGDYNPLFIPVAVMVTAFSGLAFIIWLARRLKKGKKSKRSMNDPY
In short: (§1)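 Biotinylated sLeX-tyrosine sulfate polyacrylamide complexed with streptavidin-peroxidase added with compound at varying concentrations (HEPES pH 7.4, 1 mM CaCl2, 1% DMSO), 2 h 37 °C. TMB read-out, OD 450 vs 620 nm.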

[2] = tested on: HL-60; test: Inhibition of attachment of HL60 cells to E-selectin at 109 uM after 5 mins; assay type: functional; settings: Homo sapiens, HL-60, 5 min
In short: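 Dishes coated with E- or P-selectin/Fc chimera, blocked with BSA, mounted in a parallel flow chamber run recirculating; HL-60 cells at 2.4 million/mL final. Cells attached after 5 min continuous flow at calculated shear 1 dyn/cm², with 109 µM compound or DMSO vehicle, counted in five low power fields. Mean inhibition as % of vehicle control from mean cells/field of at least two independent experiments.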

[3] = biological target: T2, E-selectin (Homo sapiens, UniProt P16581); test: Inhibition of human E-selectin after 2 hrs; in short: as §1
T2 sequence (P16581 whole entry): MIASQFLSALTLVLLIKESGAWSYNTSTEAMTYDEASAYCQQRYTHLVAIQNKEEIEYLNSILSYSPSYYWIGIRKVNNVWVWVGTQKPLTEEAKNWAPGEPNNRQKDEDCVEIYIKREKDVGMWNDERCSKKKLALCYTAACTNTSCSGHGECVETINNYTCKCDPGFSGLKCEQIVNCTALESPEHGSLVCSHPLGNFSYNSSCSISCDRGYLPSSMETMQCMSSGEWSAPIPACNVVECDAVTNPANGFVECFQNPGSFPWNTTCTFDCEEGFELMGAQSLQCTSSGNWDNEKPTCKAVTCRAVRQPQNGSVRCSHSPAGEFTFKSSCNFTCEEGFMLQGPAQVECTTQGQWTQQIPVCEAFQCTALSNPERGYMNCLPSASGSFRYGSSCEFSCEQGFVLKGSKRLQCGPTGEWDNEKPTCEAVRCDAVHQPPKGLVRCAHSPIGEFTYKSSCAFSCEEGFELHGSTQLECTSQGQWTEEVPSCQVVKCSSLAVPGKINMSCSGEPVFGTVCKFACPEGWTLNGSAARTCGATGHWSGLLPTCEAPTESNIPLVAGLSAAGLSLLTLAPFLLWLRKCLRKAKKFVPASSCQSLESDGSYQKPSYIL

[4] = biological target: T3, P-selectin (Homo sapiens, UniProt P16109); test: Inhibition of human P-selectin after 2 hrs; in short: as §1
T3 sequence (P16109 whole entry): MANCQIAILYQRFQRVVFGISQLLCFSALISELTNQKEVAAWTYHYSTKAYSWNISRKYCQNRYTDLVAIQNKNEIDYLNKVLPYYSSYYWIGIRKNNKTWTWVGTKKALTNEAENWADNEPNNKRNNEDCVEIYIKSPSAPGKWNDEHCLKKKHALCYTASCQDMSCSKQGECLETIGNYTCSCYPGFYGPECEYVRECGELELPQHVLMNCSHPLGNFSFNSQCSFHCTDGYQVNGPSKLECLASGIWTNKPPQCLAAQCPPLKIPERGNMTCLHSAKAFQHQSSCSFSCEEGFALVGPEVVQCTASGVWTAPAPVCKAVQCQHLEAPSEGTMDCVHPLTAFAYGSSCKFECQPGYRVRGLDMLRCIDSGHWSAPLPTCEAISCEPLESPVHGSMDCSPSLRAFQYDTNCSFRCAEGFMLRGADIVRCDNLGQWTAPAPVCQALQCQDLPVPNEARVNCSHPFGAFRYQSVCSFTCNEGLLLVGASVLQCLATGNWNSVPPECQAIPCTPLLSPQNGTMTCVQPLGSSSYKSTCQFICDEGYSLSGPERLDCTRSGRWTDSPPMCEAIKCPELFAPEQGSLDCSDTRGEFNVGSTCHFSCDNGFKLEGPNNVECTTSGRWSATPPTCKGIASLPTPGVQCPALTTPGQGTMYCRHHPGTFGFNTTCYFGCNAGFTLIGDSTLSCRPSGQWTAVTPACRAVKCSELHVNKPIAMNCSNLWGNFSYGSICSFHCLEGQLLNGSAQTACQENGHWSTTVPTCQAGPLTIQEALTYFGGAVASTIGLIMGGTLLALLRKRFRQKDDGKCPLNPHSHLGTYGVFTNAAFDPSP

[5] = tested on: HL-60; test: Inhibition of attachment of HL60 cells to P-selectin at 109 uM after 5 mins; assay type: functional; settings: Homo sapiens, HL-60, 5 min
In short: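 Dishes coated with E- or P-selectin/Fc chimera, blocked with BSA, mounted in a parallel flow chamber run recirculating; HL-60 cells at 2.4 million/mL final. Mean inhibition as % of vehicle control from mean cells/field of at least two independent experiments.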

Structure (SMILES): O=C(O)Cc1ccc(-c2cccc(NC(=O)c3cccc(-c4ccc(O)c(O)c4O)c3)c2)s1
IC50 [3]: 15.7 µM
IC50 [4]: 0.74 µM
IC50 [1]: 1.1 µM
inhibition at 109 µM [2]: 58%
inhibition at 109 µM [5]: 93%

Structure (SMILES): O=C(CCc1cc(O)c(O)c(O)c1)Nc1cccc(C(=O)O)c1
IC50 [3]: 18.7 µM
IC50 [4]: 19.6 µM
IC50 [1]: 46.6 µM

Structure (SMILES): O=C(Cc1cc(O)c(O)c(O)c1)NCc1ccc(C(=O)O)cc1
inhibition at 109 µM [2]: 16%
inhibition at 109 µM [5]: 20%

Structure (SMILES): O=C(O)Cc1ccc(-c2ccccc2NC(=O)/C=C/c2cc(O)c(O)c(O)c2)s1
IC50 [3]: 48.6 µM
IC50 [4]: 19.5 µM
IC50 [1]: 21.3 µM
inhibition at 109 µM [2]: 28%
inhibition at 109 µM [5]: 23%

Structure (SMILES): O=C(O)Cc1ccc(-c2ccccc2NC(=O)c2cccc(-c3ccc(O)c(O)c3O)c2)s1
inhibition at 109 µM [2]: 61%
inhibition at 109 µM [5]: 55%

Structure (SMILES): O=C(O)Cc1ccc(-c2ccccc2NC(=O)CCc2ccc(O)c(O)c2O)s1
IC50 [3]: > 500 µM
IC50 [4]: 28.6 µM
IC50 [1]: 85.8 µM

Structure (SMILES): Cc1ccc(C(=O)O)cc1NC(=O)CCc1cc(O)c(O)c(O)c1
IC50 [4]: 2.9 µM
IC50 [1]: 4.2 µM

Structure (SMILES): O=C(CCc1cc(O)c(O)c(O)c1)N[C@H]1CC[C@H](C(=O)O)CC1
IC50 [3]: 3.1 µM
IC50 [4]: 3.4 µM
IC50 [1]: 5.7 µM

Structure (SMILES): Cc1cc(O)c(O)c(O)c1
IC50 [3]: 31.7 µM
IC50 [4]: 31.8 µM
IC50 [1]: 38.5 µM

Structure (SMILES): O=C(O)Cc1cccc(-c2ccccc2NC(=O)Cc2cc(O)c(O)c(O)c2)c1
inhibition at 109 µM [2]: 18%
inhibition at 109 µM [5]: 22%

Structure (SMILES): Cc1c(NC(=O)Cc2cc(O)c(O)c(O)c2)cccc1C(=O)O
IC50 [4]: > 500 µM
IC50 [1]: > 500 µM
inhibition at 109 µM [2]: 19%

Structure (SMILES): O=C(O)Cc1ccc(-c2ccccc2NC(=O)c2ccccc2-c2cc(O)c(O)c(O)c2)s1
IC50 [3]: 114 µM
IC50 [4]: 212 µM
IC50 [1]: 244 µM
inhibition at 109 µM [5]: 25%

The next lines start with results.

IC50 [1]: > 500 µM
Structure (SMILES): O=C(O)Cc1cccc(NC(=O)Cc2cc(O)c(O)c(O)c2)c1
inhibition at 109 µM [2]: 27%

IC50 [3]: > 500 µM
Structure (SMILES): O=C(O)Cc1ccc(-c2ccccc2NC(=O)Cc2ccc(O)c(O)c2O)s1
inhibition at 109 µM [2]: 26%

IC50 [3]: 3.3 µM
IC50 [4]: 2.4 µM
IC50 [1]: 3.1 µM
Structure (SMILES): O=C(O)Cc1ccc(-c2ccccc2NC(=O)Cc2cc(O)c(O)c(O)c2)s1
inhibition at 109 µM [2]: 35%
inhibition at 109 µM [5]: 11%

IC50 [3]: > 500 µM
IC50 [4]: > 500 µM
IC50 [1]: > 500 µM
Structure (SMILES): O=C(O)Cc1cccc(-c2ccccc2O[C@H]2O[C@H](CO)[C@@H](O)[C@H](O)[C@@H]2O)c1
inhibition at 109 µM [2]: 34%

IC50 [3]: > 500 µM
IC50 [4]: 3.6 µM
IC50 [1]: 9.7 µM
Structure (SMILES): O=C(O)Cc1ccc(-c2ccccc2NC(=O)Cc2cccc(-c3ccc(O)c(O)c3O)c2)s1
inhibition at 109 µM [5]: 58%

IC50 [3]: 41.9 µM
IC50 [4]: 10.2 µM
IC50 [1]: 13.6 µM
Structure (SMILES): O=C(O)Cc1ccc(-c2ccccc2NC(=O)CCc2cc(O)c(O)c(O)c2)s1
inhibition at 109 µM [2]: 35%
inhibition at 109 µM [5]: 11%
